In ChEMBL document CHEMBL4346740, “Development of novel lithocholic acid derivatives as vitamin D receptor agonists” (Bioorg Med Chem, 2019):
Activity calls are given as the source filed them. The rule behind the calls is not given here.

Legend:
[1] = target: T1, Vitamin D3 receptor (Homo sapiens) (UniProt P11473); test: Transactivation of human VDR expressed in COS-7 cells transfected with mouse […] for 24 hrs by luciferase based reporter gene assay; assay type: cell-based
T1 sequence (whole entry): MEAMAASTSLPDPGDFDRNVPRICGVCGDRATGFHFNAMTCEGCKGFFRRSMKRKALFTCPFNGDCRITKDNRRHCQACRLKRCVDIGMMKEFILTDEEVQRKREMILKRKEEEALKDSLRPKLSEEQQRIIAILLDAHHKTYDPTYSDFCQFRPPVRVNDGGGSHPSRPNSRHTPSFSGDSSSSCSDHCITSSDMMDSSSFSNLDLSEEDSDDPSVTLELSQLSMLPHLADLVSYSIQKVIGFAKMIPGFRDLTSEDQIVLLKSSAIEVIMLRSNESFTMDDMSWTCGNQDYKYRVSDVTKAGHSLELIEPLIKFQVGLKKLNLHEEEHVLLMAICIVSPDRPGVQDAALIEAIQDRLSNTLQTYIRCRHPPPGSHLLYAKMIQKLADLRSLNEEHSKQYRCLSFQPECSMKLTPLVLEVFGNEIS
Outline: (§1)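 COS-7 cells in DMEM with 5% FCS, lipofected at 24 h with SPPx3-TK-LUC (three mouse osteopontin VDRE copies), pCMX-hVDR and pRL-CMV. After 4 h, switched to DMEM with 1% FCS. Next day, compound, 1α,25(OH)2D3 or ethanol vehicle added for 24 h. Lysate luciferase normalized to sea pansy internal control; triplicate.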

[2] = target: T2, Vitamin D3 receptor (Bos taurus) (UniProt Q28037); test: Displacement of [3H]1alpha,25(OH)2D3 from bovine thymus VDR incubated for 19 hrs by radioactivity based competitive binding assay
T2 sequence (whole entry): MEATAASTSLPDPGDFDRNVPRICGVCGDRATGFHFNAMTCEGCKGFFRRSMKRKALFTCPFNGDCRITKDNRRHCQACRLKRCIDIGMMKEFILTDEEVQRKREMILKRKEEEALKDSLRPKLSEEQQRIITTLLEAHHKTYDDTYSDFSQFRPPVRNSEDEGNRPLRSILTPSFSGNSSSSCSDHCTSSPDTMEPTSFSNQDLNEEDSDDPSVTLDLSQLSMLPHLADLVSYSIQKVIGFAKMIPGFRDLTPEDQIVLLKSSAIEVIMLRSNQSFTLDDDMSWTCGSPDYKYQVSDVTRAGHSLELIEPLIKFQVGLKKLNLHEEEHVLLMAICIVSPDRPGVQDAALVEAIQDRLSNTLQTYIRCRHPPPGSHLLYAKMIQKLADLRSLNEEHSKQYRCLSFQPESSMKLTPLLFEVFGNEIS
Outline: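 Bovine thymus VDR in 0.05 M phosphate buffer (pH 7.4) with 0.3 M KCl and 5 mM DTT. Incubated 19 h at 4 °C with 0.072 nM [3H]1α,25(OH)2D3 plus graded amounts of analog or vehicle. Bound and free ligand separated on dextran-coated charcoal (20 min, 4 °C), then centrifuged at 1000g. Supernatant radioactivity counted; run in duplicate.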

[3] = target: T1, Vitamin D3 receptor (Homo sapiens); test: Transactivation of VDR in human […] cell assessed as cell differentiation at 10^-7 to 10^-5 M measured after 4 days by NBT dye-based assay
Outline: (§2)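 HL-60 cells grown in RPMI-1640 with 5% FBS, diluted to 8.0 × 10^4 cells/mL. Compound added from ethanol solution; ethanol-only control; 1α,25(OH)2D3 run alongside each time. Incubated 4 days at 37 °C, 5% CO2. Cells then exposed 20 min at 37 °C to 0.2% NBT with TPA (200 ng/mL) in PBS. Formazan-positive percentage scored in at least 200 cells.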

[4] = target: T1, Vitamin D3 receptor (Homo sapiens); test: Transactivation of human VDR expressed in COS-7 cells transfected with mouse osteopontin VDRE at >1 uM measured after 24 hrs by luciferase based reporter gene assay; assay type: cell-based; outline: as §1
[5] = target: T1, Vitamin D3 receptor (Homo sapiens); test: Transactivation of VDR in human […] cell assessed as cell differentiation at 10^-5 M measured after 4 days by NBT dye-based assay; outline: as §2

Row | Activity [3] | SMILES | Activity [1] | also measured
1 | – | C[C@H](CCC(=O)O)[C@H]1CC[C@H]2[C@@H]3CC[C@@H]4C[C@H](OS(C)(=O)=O)CC[C@]4(C)[C@H]3CC[C@]12C | Active | Activity [2]: Active
2 | inactive | C[C@H](CCC(=O)O)[C@H]1CC[C@H]2[C@@H]3CC[C@@H]4C[C@H](OC(=O)C(F)(F)F)CC[C@]4(C)[C@H]3CC[C@]12C | – | Activity [4]: Active
3 | – | CC(=O)O[C@@H]1CC[C@@]2(C)[C@H](CC[C@@H]3[C@@H]2CC[C@]2(C)[C@@H]([C@H](C)CCC(=O)O)CC[C@@H]32)C1 | Active | Activity [5]: Active
4 | inactive | C[C@H](CCC(=O)O)[C@H]1CC[C@H]2[C@@H]3CC[C@@H]4C[C@H](OC(=O)c5ccccc5)CC[C@]4(C)[C@H]3CC[C@]12C | – | –
5 | inactive | COC(=O)O[C@@H]1CC[C@@]2(C)[C@H](CC[C@@H]3[C@@H]2CC[C@]2(C)[C@@H]([C@H](C)CCC(=O)O)CC[C@@H]32)C1 | – | –
6 | Active | C[C@H](CCC(=O)O)[C@H]1CC[C@H]2[C@@H]3CC[C@@H]4C[C@H](NS(C)(=O)=O)CC[C@]4(C)[C@H]3CC[C@]12C | – | –
